Assay results published in ChEMBL document CHEMBL2157922, “Synthesis and antifungal activity of diverse C-2 pyridinyl and pyridinylvinyl substituted quinolines” (2012).
In brackets after ≈: the same amount, converted by molar mass.

Legend:
Type in all cases: functional
[1] = system: Aspergillus niger; test: Antifungal activity against Aspergillus niger ATCC 9029 after 48 hrs by broth microdilution technique; conditions: ATCC 9029, 48 h
Method in brief: (§1)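 Moulds and dermatophytes were run by CLSI broth microdilution in MOPS-buffered RPMI-1640 at pH 7.0. Aspergillus was incubated at 30 °C and dermatophytes at 28–30 °C, in a moist, dark chamber. MIC100, the lowest concentration with no visible growth, was read visually at a time set by growth of the control fungus.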

[2] = system: Candida albicans; test: Antifungal activity against Candida albicans ATCC 10231 after 48 hrs by broth microdilution technique; conditions: ATCC 10231, 48 h
Method in brief: (§2)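 Yeasts were tested by CLSI broth microdilution in RPMI-1640 buffered to pH 7.0 with MOPS, with compound from 250 down to 0.98 in DMSO stocks. Trays were held at 30 °C in a moist, dark chamber. MIC100, the lowest concentration giving total visual inhibition against the growth control, was read by eye at 48 h.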

[3] = system: Trichophyton mentagrophytes; test: Antifungal activity against Trichophyton mentagrophytes ATCC 9972 after 48 hrs by broth microdilution technique; conditions: ATCC 9972, 48 h; method in brief: as §1
[4] = system: Aspergillus flavus; test: Antifungal activity against Aspergillus flavus ATCC 9170 after 48 hrs by broth microdilution technique; conditions: ATCC 9170, 48 h; method in brief: as §1
[5] = system: Saccharomyces cerevisiae; test: Antifungal activity against Saccharomyces cerevisiae ATCC 9763 after 48 hrs by broth microdilution technique; conditions: ATCC 9763, 48 h; method in brief: as §2
[6] = system: Trichophyton rubrum; test: Antifungal activity against Trichophyton rubrum CCC 113 after 48 hrs by broth microdilution technique; conditions: CCC 113, 48 h
[7] = system: Cryptococcus neoformans; test: Antifungal activity against Cryptococcus neoformans ATCC 32264 after 48 hrs by broth microdilution technique; conditions: ATCC 32264, 48 h; method in brief: as §2
[8] = system: Aspergillus fumigatus; test: Antifungal activity against Aspergillus fumigatus ATCC 26934 after 48 hrs by broth microdilution technique; conditions: ATCC 26934, 48 h; method in brief: as §1
[9] = system: Nannizzia gypsea; test: Antifungal activity against Microsporum gypseum CCC 115 after 48 hrs by broth microdilution technique; conditions: CCC 115, 48 h; method in brief: as §1
[10] = system: Candida parapsilosis; test: Antifungal activity against Candida parapsilosis CCC 124 after 48 hrs by broth microdilution technique; conditions: Lodderomyces parapsilosis, CCC 124, 48 h
[11] = system: Candida albicans; test: Antifungal activity against Candida albicans CCC 129 after 48 hrs by broth microdilution technique; conditions: CCC 129, 48 h
[12] = system: Candida albicans; test: Antifungal activity against Candida albicans CCC 125 after 48 hrs by broth microdilution technique; conditions: CCC 125, 48 h
[13] = system: Candida albicans; test: Antifungal activity against Candida albicans CCC 128 after 48 hrs by broth microdilution technique; conditions: CCC 128, 48 h
[14] = system: Cryptococcus neoformans; test: Antifungal activity against Cryptococcus neoformans IM 00319 after 48 hrs by broth microdilution technique; conditions: IM 00319, 48 h
Method in brief: (§3)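 C. neoformans was tested by 96-well RPMI-1640 microdilution, with DMSO-matched growth and sterility control wells. Plates were incubated 48 h at 30 °C in a moist, dark chamber and read at OD405. % inhibition = 100 − (CTW − SCW)/(GCW − SCW), in duplicate. For the clinical isolates, MIC80 and MIC50 are the lowest concentrations giving 80% and 50% inhibition.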

[15] = system: Candida albicans; test: Antifungal activity against Candida albicans CCC 127 after 48 hrs by broth microdilution technique; conditions: CCC 127, 48 h
[16] = system: Candida tropicalis; test: Antifungal activity against Candida tropicalis CCC 131 after 48 hrs by broth microdilution technique; conditions: CCC 131, 48 h
[17] = system: Cryptococcus neoformans; test: Antifungal activity against Cryptococcus neoformans IM 983036 after 48 hrs by broth microdilution technique; conditions: IM 983036, 48 h; method in brief: as §3
[18] = system: Candida albicans; test: Antifungal activity against Candida albicans CCC 126 after 48 hrs by broth microdilution technique; conditions: CCC 126, 48 h
[19] = system: Cryptococcus neoformans; test: Antifungal activity against Cryptococcus neoformans IM 983040 after 48 hrs by broth microdilution technique; conditions: IM 983040, 48 h; method in brief: as §3
[20] = system: Cryptococcus neoformans; test: Antifungal activity against Cryptococcus neoformans IM 972724 after 48 hrs by broth microdilution technique; conditions: IM 972724, 48 h; method in brief: as §3
[21] = system: Pichia kudriavzevii; test: Antifungal activity against Candida krusei CCC 117 after 48 hrs by broth microdilution technique; conditions: CCC 117, 48 h
[22] = system: Candida albicans; test: Antifungal activity against Candida albicans CCC 130 after 48 hrs by broth microdilution technique; conditions: CCC 130, 48 h
[23] = system: Nakaseomyces glabratus; test: Antifungal activity against Candida glabrata CCC 115 after 48 hrs by broth microdilution technique; conditions: CCC 115, 48 h
[24] = system: Cryptococcus neoformans; test: Antifungal activity against Cryptococcus neoformans IM 042074 after 48 hrs by broth microdilution technique; conditions: IM 042074, 48 h; method in brief: as §3
[25] = system: Cryptococcus neoformans; test: Antifungal activity against Cryptococcus neoformans IM 972751 after 48 hrs by broth microdilution technique; conditions: IM 972751, 48 h; method in brief: as §3

MIC [1]	MIC [2]	MIC [3]	MIC [4]	MIC [5]	MIC [6]	MIC [7]	MIC [8]	MIC [9]	Compound	MFC [3]	MFC [4]	MFC [6]	MFC [8]	MFC [9]	also measured
> 250 µg/mL	> 250 µg/mL	250 µg/mL (≈ 937 µM)	250 µg/mL (≈ 937 µM)	> 250 µg/mL	250 µg/mL (≈ 937 µM)	> 250 µg/mL	250 µg/mL (≈ 937 µM)	250 µg/mL (≈ 937 µM)	Clc1ccc2nc(/C=C/c3cccnc3)ccc2c1	> 250 µg/mL	> 250 µg/mL	> 250 µg/mL	> 250 µg/mL	> 250 µg/mL	–
250 µg/mL (≈ 1110 µM)	> 250 µg/mL	62 µg/mL (≈ 276 µM)	125 µg/mL (≈ 557 µM)	> 250 µg/mL	62 µg/mL (≈ 276 µM)	62 µg/mL (≈ 276 µM)	125 µg/mL (≈ 557 µM)	62 µg/mL (≈ 276 µM)	Fc1ccc2nc(-c3cccnc3)ccc2c1	62 µg/mL (≈ 276 µM)	250 µg/mL (≈ 1110 µM)	62 µg/mL (≈ 276 µM)	250 µg/mL (≈ 1110 µM)	62 µg/mL (≈ 276 µM)	MFC [1]: > 250 µg/mL; MFC [7]: 250 µg/mL (≈ 1110 µM)

Compound	MIC [1]	MIC [2]	MIC [3]	MIC [4]	MIC [5]	MIC [6]	MIC [7]	MIC [8]	MIC [9]	MFC [3]	MFC [4]	MFC [6]	MFC [8]	MFC [9]	also measured
C[C@@H]1[C@H](O)[C@@H](C)/C=C/C=C/C=C/C=C/C=C/C=C/C=C/[C@H](O[C@@H]2O[C@H](C)[C@@H](O)[C@H](N)[C@@H]2O)C[C@@H]2O[C@](O)(C[C@@H](O)C[C@@H](O)[C@H](O)CC[C@@H](O)C[C@@H](O)CC(=O)O[C@H]1C)C[C@H](O)[C@H]2C(=O)O [AMPHOTERICIN B]	0.49 µg/mL (≈ 0.53 µM)	0.98 µg/mL (≈ 1.06 µM)	0.06 µg/mL (≈ 0.0649 µM)	0.49 µg/mL (≈ 0.53 µM)	0.49 µg/mL (≈ 0.53 µM)	0.06 µg/mL (≈ 0.0649 µM)	0.25 µg/mL (≈ 0.271 µM)	0.49 µg/mL (≈ 0.53 µM)	0.12 µg/mL (≈ 0.13 µM)	–	–	–	–	–	MIC80 [10]: 0.78 µg/mL (≈ 0.844 µM); MIC80 [11]: 0.78 µg/mL (≈ 0.844 µM); MIC80 [12]: 0.78 µg/mL (≈ 0.844 µM); MIC80 [13]: 1.56 µg/mL (≈ 1.69 µM); MIC80 [14]: 0.25 µg/mL (≈ 0.271 µM); MIC80 [15]: 0.78 µg/mL (≈ 0.844 µM); MIC80 [2]: 1 µg/mL (≈ 1.08 µM); MIC80 [16]: 0.5 µg/mL (≈ 0.541 µM); MIC80 [17]: 0.13 µg/mL (≈ 0.141 µM); MIC80 [18]: 1.56 µg/mL (≈ 1.69 µM); MIC80 [19]: 0.13 µg/mL (≈ 0.141 µM); MIC80 [7]: 0.25 µg/mL (≈ 0.271 µM); MIC80 [20]: 0.06 µg/mL (≈ 0.0649 µM); MIC80 [21]: 0.39 µg/mL (≈ 0.422 µM); MIC80 [22]: 0.5 µg/mL (≈ 0.541 µM); MIC80 [23]: 0.39 µg/mL (≈ 0.422 µM); MIC80 [24]: 0.25 µg/mL (≈ 0.271 µM); MIC80 [25]: 0.25 µg/mL (≈ 0.271 µM)
